The record followed here is ChEMBL document CHEMBL4190232, “Isoflavones and Rotenoids from the Leaves of Millettia oblata ssp. teitensis” (J Nat Prod, 2017).

One assay relates to MDA-MB-231. The assay is described as follows: Cytotoxicity against human MDA-MB-231 cells assessed as reduction in cell viability after 72 hrs by alamarBlue assay. The format is functional, cell-based. To be noted: MDA-MB-231, 72 h. Put shortly: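 MDA-MB-231 cells grown in DMEM with 10% FBS, 2 mM L-glutamine, penicillin/streptomycin, 37 °C, 5% CO2. Seeded at 10⁴ cells/well, preincubated 24 h, then compound or DMSO vehicle (0.1% or 1.0% v/v) for 72 h. Viability by Alamar Blue, absorbance at 570 nm (600 nm reference), as % of vehicle control; six replicates, at least six independent experiments.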
(Resazurin is reduced to fluorescent resorufin, in cell work by metabolically active cells.)

The species entered for another assay is Mus musculus. The assay is described as follows: Inhibition of cap/HCV-mediated translation in mouse Krebs2 cell free extract expressing FF/HCV/IRES-Ren mRNA reporter transcript assessed as reduction in luciferase production at 20 uM after 60 mins. The class given is functional. Put shortly: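 Compound stocks were 10 mM in DMSO, diluted to 200 μM in water, and tested at a final 20 μM in Krebs-2 translation extracts. The extracts were programmed with bicistronic Firefly–HCV IRES–Renilla luciferase mRNA. Reactions ran for 60 min at 30 °C, after which luciferase activities were measured.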

The next assay concerns HepG2. The assay is described as follows: Cytotoxicity against human HepG2 cells assessed as reduction in cell viability by MTT assay. The class given is functional, cell-based.
Assay [1] concerns Lewis lung carcinoma cell line. The assay is described as follows: Cytotoxicity against mouse LL/2 cells assessed as reduction in cell viability by MTT assay. The format is functional, cell-based. For orientation: Tetrazolium assays rely on reduction of a dye to a coloured formazan, in cell work by metabolically active cells.
A short description of assay [2]: Cytotoxicity against mouse C26 cells assessed as reduction in cell viability by MTT assay. The format is functional, cell-based.
The subject of another assay is B16. The assay is described as follows: Cytotoxicity against mouse B16 cells assessed as reduction in cell viability by MTT assay. The class given is functional, cell-based.

SMILES strings stand for the structures. pIC50: −log10 of the molar value. Active and inactive are the calls of the source. No cut-off for these calls is given here.

With `COc1ccc2c(=O)c(-c3cc(OC)c4c(c3OC)OCO4)coc2c1`, the pIC50 in the assay with MDA-MB-231 is 3.78. The inhibition entry in the assay filed under Mus musculus was “inactive”.

For `COc1cc2c(cc1-c1coc3c(CC=C(C)C)c(OC)c(OC)cc3c1=O)OCO2`, the pIC50 in the assay with MDA-MB-231 was less than 3.63. In the assay listed under Mus musculus, the inhibition entry is “inactive”.

Regarding `COc1ccc2c(c1)O[C@@H]1COc3cc4c(cc3[C@@]1(O)C2=O)OCO4`, the inhibition entry in the assay filed under Mus musculus is “inactive”.

`CC(C)=CCOc1ccc2c(=O)c(-c3ccc4c(c3)OCO4)coc2c1`: the negative-log IC50 (pIC50) in the assay with MDA-MB-231 was 3.81. Further, the inhibition entry in the assay listed under Mus musculus was “inactive”.

Take `COc1cc2occ(-c3cc4c(cc3OC)OCO4)c(=O)c2cc1OC`: the inhibition entry in the assay filed under Mus musculus is “inactive”.

Regarding `COc1ccc2c(c1)O[C@@H]1COc3cc4c(cc3[C@@H]1C2=O)OCO4`, the pIC50 in the assay on MDA-MB-231 is 4.03. Further, the inhibition result in the assay filed under Mus musculus is “inactive”.

In the case of `COc1cc2c(cc1-c1coc3cc(O)ccc3c1=O)OCO2`, the inhibition entry in the assay listed under Mus musculus is “inactive”.

As for `COc1ccc2c(c1)O[C@@H]1COc3cc(OC)c(OC)cc3[C@]1(O)C2=O`, the inhibition result in the assay listed under Mus musculus was “inactive”.

Turning to `COc1cc2c(cc1OC)-c1c(oc3c4c(ccc3c1=O)OC(C)(C)C=C4)CO2` [DEHYDRODEGUELIN], the negative-log IC50 (pIC50) (with HepG2; in assay [1]; in assay [2]; in the assay on B16) was 4.80 to 6.25 each time. Further, the inhibition result in the assay listed under Mus musculus was “inactive”.

On to `COc1ccc2c(c1)O[C@@H]1COc3c(cc(OC)c4c3OCO4)[C@]1(O)C2=O`, for which the inhibition result in the assay listed under Mus musculus was “inactive”.

As to `COc1ccc2c(c1)O[C@@H]1COc3cc(OC)c(OC)cc3[C@@H]1C2=O`, in the assay filed under Mus musculus, the inhibition result was “inactive”.

As to `COc1ccc2c(c1)O[C@@H]1COc3cc4c(cc3[C@]1(O)C2=O)OCO4`, the inhibition entry in the assay listed under Mus musculus is “inactive”.

For the compound `COc1ccc(-c2coc3cc(OCC=C(C)C)ccc3c2=O)cc1`, the negative-log IC50 (pIC50) in the assay with MDA-MB-231 is 4.48. The inhibition result in the assay filed under Mus musculus was “inactive”.

`COc1cc2c(cc1OC)[C@]1(O)C(=O)c3ccc4c(c3O[C@@H]1CO2)C=CC(C)(C)O4` [TEPHROSIN]: the negative logarithm of the IC50 (pIC50) (in the assay on HepG2; in assay [1]; in assay [2]; in the assay on B16) was 5.01 to 5.87 each time. For the same compound, the inhibition result in the assay listed under Mus musculus is “inactive”.

The term pIC50 denotes −log10 of the IC50, conventionally taken in molar units.
